Experimental data reported in ChEMBL document CHEMBL4024804 (J Med Chem, 2018).
The source made the active and inactive calls. No cut-off for these calls is given here.

Key:
[1] = species on record: Homo sapiens; experiment: Inhibition of tubulin polymerization in human WM164 cells assessed as fragmentation of microtubules at 100 nM after 18 hrs using DAPI by immunofluorescence-based confocal microscopic method; assay type: cell-based
Summary of the method: (§1)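 WM164 cells on glass coverslips (125 000 cells/well), incubated overnight, treated 18 h with 100 nM compound or DMSO vehicle. Stained with anti-α-tubulin and Alexa Fluor 647 anti-mouse IgG, mounted in DAPI-containing medium, and imaged by confocal microscopy.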

[2] = tested on: DU-145; experiment: Cytotoxicity against human DU145 cells after 72 hrs by MTS assay; assay type: functional, cell-based; details: DU-145, 72 h
Summary of the method: (§2)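 Cells treated 72 h at 10 concentrations, 0.03 nM–1 μM, n = 4. MTS read at 490 nm; IC50 by nonlinear regression. RI = resistant IC50 / parental IC50.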

[3] = Cytotoxicity against human DU145-TxR cells after 72 hrs by MTS assay; assay type: functional, cell-based; summary of the method: as §2
[4] = Resistance index, ratio of IC50 for human PC3-TxR cells to IC50 for human PC3 cells; assay type: functional
Summary of the method: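 Cells were treated 72 h with 10 concentrations from 0.03 nM to 1 μM, four replicates, A490 read. IC50 by nonlinear regression. RI = IC50 resistant / IC50 parental.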

[5] = species on record: Homo sapiens; experiment: Inhibition of tubulin polymerization in human WM164 cells assessed as decrease in polymeric tubulin filaments at 100 nM after 18 hrs using DAPI by immunofluorescence-based confocal microscopic method; assay type: cell-based; summary of the method: as §1
[6] = species on record: Homo sapiens; experiment: Inhibition of tubulin polymerization in human WM164 cells assessed as increase in cytoplasmic soluble tubulin levels at 100 nM after 18 hrs using DAPI by immunofluorescence-based confocal microscopic method; assay type: cell-based; summary of the method: as §1
[7] = tested on: PC-3; experiment: Cytotoxicity against human PC3 cells after 72 hrs by MTS assay; assay type: functional, cell-based; details: PC-3, 72 h; summary of the method: as §2
[8] = Resistance index, ratio of IC50 for human DU145-TxR cells to IC50 for human DU145 cells; assay type: functional; summary of the method: as §2
[9] = Cytotoxicity against human PC3-TxR cells after 72 hrs by MTS assay; assay type: functional, cell-based; summary of the method: as §2
[10] = tested on: RPMI-7951; experiment: Cytotoxicity against human RPMI7951 cells after 72 hrs by MTS assay; assay type: functional, cell-based; details: RPMI-7951, 72 h
Summary of the method: (§3)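 Melanoma cells grown in DMEM with 10% FBS and seeded at 1800–3500 cells per well, then incubated overnight. Cells treated for 72 h with 10 concentrations from 0.03 nM to 1 μM, with DMSO vehicle, in four replicates. MTS added for at least 1 h at 37 °C and absorbance read at 490 nm. IC50 obtained by nonlinear regression.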

[11] = tested on: A-375; experiment: Cytotoxicity against human A375 cells after 72 hrs by MTS assay; assay type: functional, cell-based; details: A-375, 72 h; summary of the method: as §3
[12] = tested on: Liver; experiment: Half life in human liver microsomes by UPLC-MS analysis; assay type: ADME, microsome
Summary of the method: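 Compound at 10 mM in DMSO diluted into human liver microsomes (0.6381 mg/mL protein) in 0.1 M potassium phosphate pH 7.4 with EDTA. NADPH regenerating system added, incubated at 37 °C for 0–4 h in triplicate. Quenched with cold acetonitrile containing warfarin as internal standard, analysed by UPLC–MS SIR. ke from log-linear regression; t1/2 = ln 2/ke.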

[13] = tested on: A-375; experiment: Induction of morphological changes in human A375 cells xenografted in nude mouse assessed as less microvessel density at 15 mg/kg, ip administered every other day for 2 weeks by immunohistochemical analysis; assay type: functional, organism-based
[14] = tested on: A-375; experiment: Antitumor activity against human A375 cells xenografted in nude mouse assessed as decrease in tumor weight at 30 mg/kg, ip administered every other day for 2 weeks; assay type: functional, organism-based; details: 15 mg/kg, in the assay text read “at 15 mg/kg” for “at 30 mg/kg”
Summary of the method: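 Nude mice (6–8 weeks) injected subcutaneously in dorsal flank with 2 × 10^6 A375 cells in Matrigel. At ~100 mm3, randomized (n = 8). Compound given ip every other day in 2:1 PEG300/PBS; vehicle equal parts PEG300/PBS. Tumors weighed at sacrifice; mean ± SEM, ANOVA with Dunnett's test versus vehicle.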

[15] = tested on: A-375; experiment: Induction of apoptosis in human A375 cells xenografted in nude mouse assessed as increase in cleaved caspase-3 levels at 15 mg/kg, ip administered every other day for 2 weeks by immunohistochemical analysis; assay type: functional, organism-based
Summary of the method: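 Formalin-fixed, paraffin-embedded A375 xenograft tumors from mice dosed ip every other day (2:1 PEG300/PBS). Serial sections immunostained with rabbit anti-cleaved caspase 3 antibody by the ABC-DAB method.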

[16] = tested on: M14; experiment: Cytotoxicity against human M14 cells after 72 hrs by MTS assay; assay type: functional, cell-based; details: M14, 72 h; summary of the method: as §3
[17] = tested on: Tubulin (Sus scrofa); experiment: Inhibition of tubulin (porcine brain) polymerization measured every min for 50 mins
[18] = Acute toxicity in nude mouse administered as qd for 5 days; details: in vivo
Summary of the method: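 Nude mice, 6–8 weeks old; compound formulated in PEG300 and given as five continuous daily administrations, then monitored for acute toxicity. A single-dose acute MTD was estimated first.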

[19] = tested on: A-375; experiment: Antitumor activity against human A375 cells xenografted in nude mouse assessed as tumor growth inhibition at 15 mg/kg, ip administered every other day for 2 weeks relative to control; assay type: functional; details: A-375, ip, 336 h, read-out: TGI
Summary of the method: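 Nude mice 6–8 weeks old; 2 × 10^6 A375 cells in FBS-free medium with Matrigel injected sc into dorsal flank. At about 100 mm3 mice were randomized, n = 8. Drug in 2:1 PEG300/PBS given ip every other day. Volume measured by caliper three times weekly (a × b2 × 0.5).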

[20] = tested on: RPMI-7951; experiment: Antimigratory activity in human RPMI7951 cells assessed as wound closure at 25 nM after 18 hrs (reference value: 71.8 +/- 1.8%); assay type: functional
[21] = tested on: RPMI-7951; experiment: Antimigratory activity in human RPMI7951 cells at 5 nM after 18 hrs by wound healing assay; assay type: functional, cell-based
[22] = tested on: A-375; experiment: Antimigratory activity in human A375 cells assessed as wound closure at 25 nM after 22 hrs (reference value: 60.7 +/- […]); assay type: functional
[23] = tested on: A-375; experiment: Antimigratory activity in human A375 cells assessed as wound closure at 5 nM after 22 hrs (reference value: 60.7 +/- […]); assay type: functional
[24] = tested on: PC3-TxR; experiment: Antitumor activity against human PC3-TxR cells xenografted in nude mouse assessed as decrease in tumor volume at 15 mg/kg, ip administered every other day for 3 weeks; assay type: functional, organism-based
Summary of the method: (§4)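 Paclitaxel-resistant PC-3/TxR, kept drug-free at least 1 week beforehand, implanted subcutaneously (2.5 × 10^6 cells with Matrigel) in nude mice. Randomized at ~100 mm3 (n = 7). Dosing ip every other day in 2:1 PEG300/PBS. Volume by caliper (a × b2 × 0.5) three times weekly, tumors weighed at end. One-way ANOVA with Dunnett's test versus vehicle.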

[25] = tested on: PC3-TxR; experiment: Antitumor activity against human PC3-TxR cells xenografted in nude mouse assessed as decrease in tumor weight at 15 mg/kg, ip administered every other day for 3 weeks; assay type: functional, organism-based; summary of the method: as §4
[26] = tested on: Mus musculus; experiment: Toxicity in nude mouse xenografted with human PC3-TxR cells assessed as decrease in body weight at 15 mg/kg, ip administered every other day for 2 weeks; assay type: organism-based; details: in vivo, 336 h
[27] = tested on: PC-3; experiment: Antitumor activity against human PC3 cells xenografted in nude mouse assessed as decrease in tumor volume at 15 mg/kg, ip administered every other day for 3 weeks; assay type: functional, organism-based
Summary of the method: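 PC-3 cells (2.5 × 10^6) with Matrigel injected subcutaneously in dorsal flank of nude mice. At ~100 mm3, randomized (n = 8). Dosing ip every other day in 2:1 PEG300/PBS; vehicle PEG300/PBS 1:1. Caliper volume a × b2 × 0.5 three times weekly.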

## CC(=O)O[C@@]12CO[C@@H]1C[C@H](O)[C@@]1(C)C(=O)[C@H](O)C3=C(C)[C@@H](OC(=O)[C@H](O)[C@@H](NC(=O)OC(C)(C)C)c4ccccc4)C[C@@](O)([C@@H](OC(=O)c4ccccc4)[C@H]21)C3(C)C [DOCETAXEL ANHYDROUS]
[1]
  inhibition: inactive
[2]
  IC50: 0.1 nM
[3]
  IC50: 352 nM
[4]
  Ratio IC50: 55.8
[5]
  inhibition: inactive
[6]
  inhibition: inactive
[7]
  IC50: 0.5 nM
[8]
  Ratio IC50: >3523
[9]
  IC50: 27.9 nM

## COc1ccc2c(c1)CCCN2c1nc(Cl)nc2ccoc12
[10]
  IC50: 5.1 nM
[11]
  IC50: 3.2 nM
[12]
  t1/2: 19.2 min
[13]
  Activity: Active
[14]
  Activity: Active
[15]
  Activity: Active
[16]
  IC50: 3.3 nM
[17]
  inhibition: Dose-dependent effect
[18]
  MTD at 120 h: 30 mg/kg
[19]
  inhibition in vivo at 15 mg/kg: 66.5%

## COc1cc2c(c(OC)c1OC)-c1ccc(OC)c(=O)cc1[C@@H](NC(C)=O)CC2 [COLCHICINE]
[20]
  Activity: 42.8%
[21]
  Activity: inactive
[22]
  Activity: 20.7%
[23]
  Activity: 46%

## COc1ccc2c(c1)CCCN2c1nc(C)nc2onc(C)c12
[10]
  IC50: 17.6 nM
[11]
  IC50: 16.1 nM
[12]
  t1/2: 51.6 min
[16]
  IC50: 18.8 nM

## COc1ccc2c(c1)CCCN2c1nc(Cl)nc2ncn(C)c12
[10]
  IC50: 58.9 nM
[11]
  IC50: 39.6 nM
[16]
  IC50: 41.2 nM

## COc1ccc2c(n1)CCCN2c1nc(Cl)nc2ncccc12
[10]
  IC50: > 1000 nM
[11]
  IC50: > 1000 nM
[16]
  IC50: > 1000 nM

## CN(c1ccc2c(c1)OCO2)c1nc(Cl)nc2ncccc12
[10]
  IC50: 179 nM
[11]
  IC50: 162 nM
[16]
  IC50: 164 nM

## COc1ccc(N(C)c2nc(Cl)nc3ncccc23)cc1OC
[10]
  IC50: 47.5 nM
[11]
  IC50: 39 nM
[16]
  IC50: 39.5 nM

## CC(=O)O[C@H]1C(=O)[C@@]2(C)[C@H]([C@H](OC(=O)c3ccccc3)[C@]3(O)C[C@H](OC(=O)[C@H](O)[C@@H](NC(=O)c4ccccc4)c4ccccc4)C(C)=C1C3(C)C)[C@]1(OC(C)=O)CO[C@@H]1C[C@@H]2O [PACLITAXEL]
[24]
  Activity: inactive
[15]
  Activity: Active
[25]
  Activity: inactive
[3]
  IC50: > 1000 nM
[26]
  Activity: Toxic
[7]
  IC50: 3.7 nM
[27]
  Activity: Active
[9]
  IC50: 111 nM
[19]
  inhibition in vivo at 15 mg/kg: 76.5%
